A short description of series [1]: melting temperature; fluorescence melt of hairpins on a sequencing array, two-state fit, raised by 9.35 °C to match UV melts. As to conditions: sodium 0.088 M. The gist of the method: (§1)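 Folding enthalpy and melting temperature come from bootstrapped two-state fits to Cy3 fluorescence of library hairpins carrying annealed Cy3 and quencher oligos on a sequenced MiSeq flow cell. Imaging was done in 50 mM Na-HEPES pH 8.0, 25 mM NaCl, stepping by 2.5 °C up to 60 °C, and signals were normalised to pre-quench Cy3 and to control constructs. Results of four replicates were combined by inverse variance, and fitted temperatures were raised by 9.35 °C to match UV melts.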

The nature of series [2]: folding enthalpy; higher = less favourable; fluorescence melt of hairpins on a sequencing array, two-state fit. As to conditions: sodium 0.088 M. The gist of the method:
as §1

From the array DNA melting data of Ke et al. (doi:10.1101/2024.01.08.574731) come the findings set out here.

For GTAGGCGGAAACGCTTAC (((.(((....))).))), in series [1], the Tm worked out at 48.2 °C. The folding enthalpy in series [2] is -23.1 kcal/mol.

Turning to GTAGGGCGAAAGCCTAC (((.(((....)))))), the Tm in series [1] amounted to 51.8 °C. Besides, the folding enthalpy in series [2] was -14.1 kcal/mol.

Consider GTAGGGGGAAACCCTTGC (.(.(((....))).).), for which the Tm in series [1] is 31.9 °C. In addition, the folding enthalpy in series [2] was -13.2 kcal/mol.

On to GTAGGGGGAAACTCCTAC (((((.(....).))))), for which the Tm in series [1] was 47.2 °C. Further, the folding enthalpy in series [2] was -28.5 kcal/mol.

For the sequence GTAGGTCGAAAGACGTAC (((.(((....))).))), in series [1], the Tm came out at 51.7 °C. In addition, the folding enthalpy in series [2] was -36.2 kcal/mol.

With GTAGGTGCGAAAGCATAC (((..(((....)))))), the Tm in series [1] amounted to 31.1 °C. The folding enthalpy in series [2] was -8.27 kcal/mol.

With GTAGGTGGAAACACTTGC (.(.(((....))).).), the Tm in series [1] came to 31.7 °C. For the same sequence, the folding enthalpy in series [2] is -14.3 kcal/mol.

For the sequence GTAGGTGGAAACGCTTAC (((.(.(....).).))), the Tm in series [1] is 31.4 °C. The folding enthalpy in series [2] was -23 kcal/mol.

In the case of GTAGGTGGAAACGTCTAC ((((..(....)..)))), the Tm in series [1] came to 28.8 °C. The folding enthalpy in series [2] is -16.8 kcal/mol.

Regarding GTAGTAGAAATACTAC ((((((....)))))), in series [1], the Tm stood at 43.1 °C. For the same sequence, the folding enthalpy in series [2] is -26.1 kcal/mol.

In the case of GTAGTCCCGAAAGGGTAC (((..(((....)))))), the Tm in series [1] was 31.5 °C. In addition, the folding enthalpy in series [2] was -10.8 kcal/mol.

Take GTAGTCCGAAAGGAATAC (((.(((....))).))): the Tm in series [1] was 49.7 °C. In addition, in series [2], the folding enthalpy is -37.6 kcal/mol.

As for GTAGTCGAAAGACACTAC ((((((....)))..))), the Tm in series [1] is 39.6 °C. The folding enthalpy in series [2] was -19.7 kcal/mol.

In the case of GTAGTCGAAAGACAGTAC ((((((....)))..))), the Tm in series [1] came to 27.2 °C. Further, the folding enthalpy in series [2] is -12.5 kcal/mol.

Consider GTAGTCGAAAGACCTAC ((((((....))).))), for which the Tm in series [1] was found to be 36.8 °C. In addition, in series [2], the folding enthalpy was -18.9 kcal/mol.

Turning to GTAGTCGAAAGACGATAC ((((((....)))..))), in series [1], the Tm turned out to be 35.6 °C. The folding enthalpy in series [2] is -13 kcal/mol.

In the case of GTAGTCGAAAGACTTAC ((((((....))).))), the Tm in series [1] turned out to be 39.9 °C. Moreover, the folding enthalpy in series [2] is -13.2 kcal/mol.

As for GTAGTCGAAAGACTTTAC ((((((....)))..))), in series [1], the Tm worked out at 29.5 °C. The folding enthalpy in series [2] is -13.7 kcal/mol.

Take GTAGTGCGAAAGCAATAC (((.(((....))).))): the Tm in series [1] was 53.9 °C. Moreover, in series [2], the folding enthalpy was -28 kcal/mol.

As for GTAGTGGGAAACCACTAC (((((((....))))))), the Tm in series [1] was 63.4 °C. For the same sequence, the folding enthalpy in series [2] was -30.3 kcal/mol.

Consider GTAGTGGGAAACTGCTAC ((((..(....)..)))), for which the Tm in series [1] came to 36.8 °C. In series [2], the folding enthalpy is -23.4 kcal/mol.

In the case of GTAGTTCCGAAAGGATAC (((..(((....)))))), the Tm in series [1] amounted to 27.7 °C. In addition, the folding enthalpy in series [2] is -11.6 kcal/mol.

With GTATAACGAAAGTTGTAC (((.(((....))).))), in series [1], the Tm came to 45.5 °C. In series [2], the folding enthalpy is -28.4 kcal/mol.

Turning to GTATAACGAAAGTTTAC (((.(((....)))))), in series [1], the Tm came to 30.4 °C. The folding enthalpy in series [2] was -16.8 kcal/mol.

As for GTATACGAAAGTAGCTAC ((((((....)))..))), in series [1], the Tm was 24.4 °C. In addition, the folding enthalpy in series [2] is -8.67 kcal/mol.

As for GTATACGAAAGTATAC ((((((....)))))), in series [1], the Tm worked out at 54.2 °C. The folding enthalpy in series [2] was -28.4 kcal/mol.

As for GTATACGGAAACGTATGC (.(((((....))))).), in series [1], the Tm is 46.4 °C. In addition, in series [2], the folding enthalpy is -24.5 kcal/mol.

Turning to GTATAGCCGAAAGGCTAC (((..(((....)))))), the Tm in series [1] is 36.4 °C. The folding enthalpy in series [2] was -7.94 kcal/mol.

Take GTATAGCGAAAGCTTAC (((.(((....)))))): the Tm in series [1] came to 39.2 °C. Also, the folding enthalpy in series [2] was -12.8 kcal/mol.

For GTATAGCGAAAGCTTTAC (((.(((....))).))), in series [1], the Tm came to 40.9 °C. The folding enthalpy in series [2] is -22 kcal/mol.

Turning to GTATAGGGAAACCTGTAC (((.(((....))).))), the Tm in series [1] came to 39.2 °C. In series [2], the folding enthalpy was -30.3 kcal/mol.

As for GTATAGTCGAAAGACTAC (((..(((....)))))), in series [1], the Tm was 32.6 °C. Further, the folding enthalpy in series [2] is -11.9 kcal/mol.

Turning to GTATATCGAAAGATCTAC (((.(((....))).))), in series [1], the Tm was 31.8 °C. Further, the folding enthalpy in series [2] is -19.5 kcal/mol.

As to GTATCCACGAAAGTGTAC (((..(((....)))))), the Tm in series [1] was determined as 21.2 °C. Further, the folding enthalpy in series [2] is -10.6 kcal/mol.

For the sequence GTATCCGAAAGGACGTAC ((((((....)))..))), in series [1], the Tm turned out to be 25.9 °C. The folding enthalpy in series [2] was -9.37 kcal/mol.

Take GTATCCGAAAGGACTAC ((((((....))).))): the Tm in series [1] amounted to 35.9 °C. In series [2], the folding enthalpy was -14.3 kcal/mol.

GTATCCGAAAGGAGGTAC ((((((....)))..))): the Tm in series [1] is 28.5 °C. Moreover, the folding enthalpy in series [2] was -10.3 kcal/mol.
